Records with an inconclusive call do not appear.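 Rule for the calls, unless noted: active = RAM network inhibition above 8.4% in each of two replicates, 3 SD over the compound average; inconclusive = above 8.4% inhibition in only one replicate; inactive = 8.4% inhibition or less in each replicate.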
Legend:
[1] = OD615 S. cerevisiae growth inhibition, permissive medium, pilot counter-assay, permissive growth control for S. cerevisiae lifespan shortening project (AID 705;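 active = growth inhibition above 25% in both replicates, a cutoff set 3 SD above the mean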); conditions: OD615, 24 h, at 10 µM, active compounds read high
Procedure, shortened: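 Test system: Saccharomyces cerevisiae strain carrying genetically modified DeaD replicative-lifespan system; buffer or medium: SC raffinose/galactose permissive medium; dosing: one dose 10 µM, DMSO 0.25% final; times: 24 h exposure, 30 °C; measured by: OD at 615 nm; read-out basis: growth inhibition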

[2] = Restrictive medium S. cerevisiae growth inhibition, OD615, pilot screen of yeast lifespan reduction project, restrictive growth control (AID 706;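 active = growth inhibition above a set limit, 3 SD over mean compound inhibition, in both replicates, cut at about 43% in these data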;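 note: modified DeaD lifespan yeast strain shifted to restrictive glucose medium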); conditions: OD615, 48 h, at 10 µM, active compounds read high
Procedure, shortened: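 material = engineered S. cerevisiae DeaD strain | buffer or medium = glucose-based CSMM-D restrictive medium | dosing = one concentration, 10 µM final, 0.25% DMSO | schedule = 4 h pre-growth plus 48 h compound exposure, 30 °C | detection = OD615 absorbance reading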

[3] = viability gain of MRP-1-high H69AR cells under doxorubicin, pilot screen, MRP-1 activator project, CellTiter-Glo, duplicate (AID 807;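 active = viability increase at or above a cutoff of the median across tested compounds plus 3 SD, cut at about 8.5% in these data, passing the limit was not always enough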;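 note: compound pretreatment 18-22 h then 72 h combined with doxorubicin; 0% = doxorubicin alone and 100% = vehicle without doxorubicin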); conditions: H69AR viability with doxorubicin, CellTiter-Glo luminescence; at 10 µM; active compounds read high
[4] = growth suppression of beta-catenin knockout HCT116, pilot screen, human colon tumor cells (AID 823;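 active = cell viability at or below a set limit in both duplicate runs, the limit being the all-compound median minus 4 SD, cut at about 23% in these data, passing the limit was not always enough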;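 note: 0% = wells killed by 20 µM Hyamine and 100% = untreated DMSO cell wells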); conditions: CellTiter-Glo, 60 h, at 10 µM, active compounds read low
[5] = growth suppression of PTEN-deleted HCT116, pilot screen, cell-based, HCT116 clonal line, CellTiter-Glo (AID 824;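 active = viability at or below 27.92% in each of two runs, the all-compound median minus 4 SD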;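 note: 0% = 20 µM Hyamine control and 100% = vehicle cell control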); conditions: 60 h, at 10 µM, active compounds read low
[6] = inhibitors of the yeast RAM network, pilot screen, dse1pr::URA3 reporter, 5-FOA selection (AID 869;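 active = inhibition over a set limit, the all-compound mean plus 3 SD, in both replicate runs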;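 note: 0% = DMSO wells with no growth and 100% = 10 µM 1-NA-PP1 with full growth; RAM network block rescues cells from 5-FOA so hits raise OD615 growth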); conditions: S. cerevisiae dse1pr::URA3 5-FOA growth, OD615, 2 d; at 10 µM; active compounds read high; strain carries analog-sensitive mutant Cbk1 kinase
[7] = RAM signaling pathway blockade in yeast – S. cerevisiae, Pdr1DBD-CYC8 efflux-inhibited sensitized strain, primary screen (AID 1298);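 note: 0% = DMSO untreated cells without growth and 100% = 10 µM 1-NA-PP1 full growth; higher means more yeast growth rescued from 5-FOA killing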; conditions: S. cerevisiae cbk1-as DSE1-URA3 strain, 5-FOA growth OD615, 2 d; at 50 µM; active compounds read high

CCOc1ccc(-c2cc(CCCC(=O)NCc3ccco3)no2)cc1
inactive: growth inhibition [1] -2.19% | growth inhibition [2] -4.02% | viability increase [3] -2.79% | viability [4] 86.5% | viability [5] 88% | inhibition [6] 0.22% | RAM network inhibition [7] 1.77%

CCOC(=O)C1=C(C)NC(=O)NC1c1ccco1 (stereo not given)
inactive: growth inhibition [1] 1.02% | growth inhibition [2] -9.79% | viability increase [3] -3.38% | viability [4] 103% | viability [5] 105% | inhibition [6] -0.995% | RAM network inhibition [7] -0.57%

NC(=O)c1ccsc1NC(=O)c1ccco1
inactive: growth inhibition [1] 7.15% | growth inhibition [2] 20.1% | viability increase [3] -1.54% | viability [4] 102% | viability [5] 99% | inhibition [6] 1.1% | RAM network inhibition [7] 1.1%

CCCc1ncc(C(O)c2cccc(OC)c2OC)n1C (stereo not given)
inactive: growth inhibition [1] -11% | growth inhibition [2] -23% | viability increase [3] -2.63% | viability [4] 95.9% | viability [5] 94.4% | inhibition [6] 0.71% | RAM network inhibition [7] 1.45%

NC(=O)c1cccc(S(=O)(=O)N2CC(c3ccccc3)CC2=O)c1 (stereo not given)
inactive: growth inhibition [1] -15.8% | growth inhibition [2] -15% | viability increase [3] -1.11% | viability [4] 99.5% | viability [5] 96.1% | inhibition [6] 0.075% | RAM network inhibition [7] -0.76%

O=C(NCCc1ccccc1)C1CCN(S(=O)(=O)c2cccnc2)CC1
inactive: growth inhibition [1] -7.37% | growth inhibition [2] 0.25% | viability increase [3] -0.16% | viability [4] 104% | viability [5] 94.8% | inhibition [6] 1.88% | RAM network inhibition [7] 1.62%

CCn1c(SCc2nc(-c3ccccc3)no2)nc2ccccc21
inactive: growth inhibition [1] -12% | growth inhibition [2] 8.5% | viability increase [3] 1.73% | viability [4] 93.1% | viability [5] 92.3% | inhibition [6] 0.38% | RAM network inhibition [7] 1.2%

CCOC(=O)c1cccc(NC(=O)C2CCC(CNc3c(N4CCOCC4)c(=O)c3=O)CC2)c1 (stereo not given)
inactive: growth inhibition [1] -7.33% | growth inhibition [2] -13.8% | viability increase [3] -2.63% | viability [4] 83.7% | viability [5] 82.4% | inhibition [6] 0.325% | RAM network inhibition [7] 1.31%

CC(C)N(Cc1nc(-c2ccc(Cl)cc2)no1)C(=O)CCCN1C(=O)c2ccccc2C1=O
inactive: growth inhibition [1] -14.4% | growth inhibition [2] -15.6% | viability increase [3] 5.41% | viability [4] 104% | viability [5] 91.6% | inhibition [6] 1.4% | RAM network inhibition [7] 6.24%

O=C(Nc1ccc(Oc2ccccc2)cc1)c1cnc2n(c1=O)CCS2
inactive: growth inhibition [1] -16.5% | growth inhibition [2] -12.6% | viability increase [3] 5.46% | viability [4] 68.8% | viability [5] 65.9% | inhibition [6] 3.62% | RAM network inhibition [7] 8.2%

CCN1CCN(C(=O)Cn2ncc3c2-c2ccccc2OC3)CC1
inactive: growth inhibition [1] 0.755% | growth inhibition [2] 0.8% | viability increase [3] -1.74% | viability [4] 106% | viability [5] 99.9% | inhibition [6] 1.14% | RAM network inhibition [7] 2.81%

Cn1c(SCCSc2nnc(-c3ccccc3)n2C)nnc1-c1ccccc1
inactive: growth inhibition [1] -12.1% | growth inhibition [2] 8.02% | viability increase [3] -0.26% | viability [4] 97.4% | viability [5] 93.8% | inhibition [6] 1.62% | RAM network inhibition [7] 5.17%

O=C(O)c1ccc(-n2cccc2)cc1O
inactive: growth inhibition [1] -2.21% | growth inhibition [2] -13.1% | viability increase [3] -1.52% | viability [4] 96.8% | viability [5] 101% | inhibition [6] 0.285% | RAM network inhibition [7] -0.83%

COc1cccc(C2CC(c3ccccc3)Nc3nc(N)nn32)c1 (stereo not given)
inactive: growth inhibition [1] -2.81% | growth inhibition [2] 7.94% | viability increase [3] 0.44% | viability [4] 94.9% | viability [5] 93.5% | inhibition [6] 1.83% | RAM network inhibition [7] 3.16%

Cn1c(=O)n(C)c2cc(CN3C(=O)OC(C)(C)C3(C)O)ccc21 (stereo not given)
inactive: growth inhibition [1] 2.22% | growth inhibition [2] 0.365% | viability increase [3] -1.11% | viability [4] 105% | viability [5] 95.2% | inhibition [6] 0.09% | RAM network inhibition [7] 4.45%

Cc1ccnc(N2C(=O)c3ccccc3C2Nc2ccccc2Cl)c1 (stereo not given)
inactive: growth inhibition [1] -15.2% | growth inhibition [2] -17.5% | viability increase [3] 2.73% | viability [4] 84.9% | viability [5] 92.5% | inhibition [6] 1.49% | RAM network inhibition [7] 12.8%

Cc1cccc(-c2nc(CS(=O)CC(=O)NC3CCCC3)c(C)o2)c1 (stereo not given)
inactive: growth inhibition [1] 6.19% | growth inhibition [2] 1.96% | viability increase [3] -3.32% | viability [4] 94.5% | viability [5] 91.7% | inhibition [6] 3.42% | RAM network inhibition [7] 4.67%

O=C(c1ccccc1NS(=O)(=O)c1cccs1)N1CCCC1
inactive: growth inhibition [1] -1.34% | growth inhibition [2] 3.17% | viability increase [3] -0.63% | viability [4] 93.1% | viability [5] 94.1% | inhibition [6] 1.84% | RAM network inhibition [7] 1.28%

CN1C(=O)CC(N2CCC(c3nc4ccccc4[nH]3)CC2)C1=O (stereo not given)
inactive: growth inhibition [1] -11.7% | growth inhibition [2] -11.2% | viability increase [3] -0.66% | viability [4] 112% | viability [5] 98.9% | inhibition [6] 3.77% | RAM network inhibition [7] 3.31%

CCOc1cc(N2CCOCC2)c(OCC)cc1NC(=O)c1cc(-c2ccco2)nc2ccccc12
inactive: growth inhibition [1] 1.62% | growth inhibition [2] -4.63% | viability increase [3] -5.6% | viability [4] 65.4% | viability [5] 60.8% | inhibition [6] 0.475% | RAM network inhibition [7] 6.51%

Cc1cc(Nc2cccc(F)c2)n2ncnc2n1
inactive: growth inhibition [1] -0.15% | growth inhibition [2] 12.3% | viability increase [3] 0% | viability [4] 101% | viability [5] 106% | inhibition [6] 1.23% | RAM network inhibition [7] 0.16%

CC1CCc2nn(CC(=O)Nc3c(F)cc(F)cc3Br)cc2C1 (stereo not given)
inactive: growth inhibition [1] -5.22% | growth inhibition [2] -6.17% | viability increase [3] 2.17% | viability [4] 102% | viability [5] 90.3% | inhibition [6] 1.84% | RAM network inhibition [7] 1.57%

COc1ccc(N(CC(=O)N2CCN(C)CC2)S(=O)(=O)c2ccccc2)cc1OC
inactive: growth inhibition [1] -16.8% | growth inhibition [2] -19.4% | viability increase [3] -1.07% | viability [4] 104% | viability [5] 91.8% | inhibition [6] 0.195% | RAM network inhibition [7] 1.1%

COc1ccc(C2(CNC(C)=O)CCOCC2)cc1OC
inactive: growth inhibition [1] -14.1% | growth inhibition [2] -2.29% | viability increase [3] 1.21% | viability [4] 103% | viability [5] 97.8% | inhibition [6] 2.54% | RAM network inhibition [7] -0.32%

COc1cc(NC(=O)Cn2ncc3c2-c2ccccc2OC3)cc(OC)c1OC
inactive: growth inhibition [1] -6.13% | growth inhibition [2] 6.98% | viability increase [3] -3.04% | viability [4] 86.6% | viability [5] 83.5% | inhibition [6] 2.05% | RAM network inhibition [7] 2.19%

Cc1ccc(C)c(C(=O)N(Cc2nc(-c3ccc(Cl)cc3)no2)C(C)C)c1
inactive: growth inhibition [1] -8.99% | growth inhibition [2] -16.6% | viability increase [3] -0.54% | viability [4] 56.5% | viability [5] 62.6% | inhibition [6] 1.21% | RAM network inhibition [7] 4.04%

CN(CCNC(=O)C1(O)c2ccccc2NC(=O)N1c1ccccc1)Cc1ccccc1 (stereo not given)
inactive: growth inhibition [1] -15.6% | growth inhibition [2] -17.7% | viability increase [3] -2.03% | viability [4] 95.8% | viability [5] 93.2% | inhibition [6] 0.43% | RAM network inhibition [7] 2.02%

N#Cc1ccccc1Cn1c(=O)n(-c2ccc(CC(=O)NCc3ccco3)cc2)c(=O)c2sccc21
inactive: growth inhibition [1] -3.44% | growth inhibition [2] 3.28% | viability increase [3] -1.7% | viability [4] 97.8% | viability [5] 99.6% | inhibition [6] 2.13% | RAM network inhibition [7] 4.46%

Cc1ccc(Cl)cc1N1CCN(C(=O)C2CCN(c3nnc(-n4cccc4)s3)CC2)CC1
inactive: growth inhibition [1] -6.07% | growth inhibition [2] -7.06% | viability increase [3] 2.36% | viability [4] 64% | viability [5] 64% | inhibition [6] 4.06% | RAM network inhibition [7] 8.04%

CCCCn1c(CNC(=O)C(C)(C)C)nc2ccccc21
inactive: growth inhibition [1] -11.1% | growth inhibition [2] -12% | viability increase [3] -1.15% | viability [4] 98% | viability [5] 98.9% | inhibition [6] 0.25% | RAM network inhibition [7] 5.15%

O=C(O)CCC(=O)NCc1ccc2[nH]c3c(c2c1)CCCC3
inactive: growth inhibition [1] -13.2% | growth inhibition [2] 3.53% | viability increase [3] 0.95% | viability [4] 101% | viability [5] 96.5% | inhibition [6] 1.51% | RAM network inhibition [7] 4.69%

COc1ccc(-c2cc(C(=O)O)c3ccccc3n2)c(OC)c1
inactive: growth inhibition [1] -10.4% | growth inhibition [2] 0.26% | viability increase [3] -2.6% | viability [4] 82.2% | viability [5] 89.3% | inhibition [6] 1.47% | RAM network inhibition [7] 5.56%

COc1ccc(-c2nnc3ccc(SCC(=O)N4CCCCCC4)nn23)cc1OC
inactive: growth inhibition [1] 1.58% | growth inhibition [2] -3.42% | viability increase [3] -4.16% | viability [4] 103% | viability [5] 109% | inhibition [6] 0.615% | RAM network inhibition [7] 0.05%

CC(=O)CSc1nc2ccc(Nc3nc(N4CCOCC4)nc(N4CCOCC4)n3)cc2s1
inactive: growth inhibition [1] 15.1% | growth inhibition [2] 38.6% | viability increase [3] -5.89% | viability [4] 66.6% | viability [5] 73.5% | inhibition [6] 0.87% | RAM network inhibition [7] 7.76%

Cn1c(Cn2c(=O)sc3ccccc32)nnc1SCC(=O)NCCc1ccccc1
inactive: growth inhibition [1] -10% | growth inhibition [2] -16.2% | viability increase [3] -0.09% | viability [4] 100% | viability [5] 105% | inhibition [6] 2.5% | RAM network inhibition [7] 3.42%

— PubChem BioAssay
